Data set [1] can be described thus: Antiepileptic activity in male CF1 mice 30 min after administration measured in subcutaneous pentylenetetrazole (scMet) test at a dose of 100 mg/kg (no. of animals treated /protected); activity value is 0/1. In kind it is functional, Mus musculus.
Data set [2] has as its system Rattus norvegicus. The data set is described as follows: Per oral dose (50 mg/Kg) reducing rat corneal kindling 0.5 hr after administration. In kind it is functional. A digest of the protocol:
(§1)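 Sprague-Dawley rats (85–95 g initial) were kindled with 4 s, 8 mA corneal stimulations (butacaine anesthesia) to 10 consecutive stage 5 seizures. After a vehicle shock and a 2-day shock-free period, test drug was given ip or po and a single shock applied at time of peak effect. Seizures were scored on a modified Racine 0–5 scale. ED50 is the dose reducing severity by 50% (Litchfield–Wilcoxon).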

Data set [3] in a line: Protective index was measured as TD50/ED50. Type of data set: ADME. Particulars: read-out: PI.
The nature of data set [4]: Time of peak anticonvulsant effect in CF1 mice. Type of data set: functional, Mus musculus. In a few lines:
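Male CF1 mice (ca. 24–34 g), compound in 0.5% methylcellulose suspension given ip or po; time (h) at which MES protection (against tonic hind limb extension) peaked was recorded and used for ED50 determination.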

Data set [5] in a line: Dose elevating electroshock induced seizure by 20% in CF1 mice after ip administration. In kind it is functional, Mus musculus. A digest of the protocol:
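In CF1 male mice (ca. 24–34 g), compound was given ip in 0.5% methylcellulose. The current giving hind limb extension in 50% of mice was found by the up-and-down method, with 15–25 mice per group and a vehicle control group run with each experimental group. At least three doses were tested. The dose raising threshold current by 20% was taken from a plot of dose against % threshold increase.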

Data set [6] in a line: Antiepileptic activity in male CF1 mice 30 min after administration measured in subcutaneous pentylenetetrazole (scMet) test at a dose of 300 mg/kg (no. of animals treated /protected); activity value is 0/1. Type of data set: functional, Mus musculus.
Data set [7] in a line: Dose protecting 50% of the mice from tonic hind limb extension at the time of peak convulsant effect after po administration. To be noted: Mus musculus, Hindlimb. In kind it is functional. In a few lines: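 Phase II quantification in CF1 male mice (ca. 24–34 g), dosing ip or po in 0.5% methylcellulose suspension. ED50 is protection from tonic hind limb extension in MES. TD50 is rotorod neurotoxicity. Both were read at time of peak effect and derived by Litchfield–Wilcoxon with 95% confidence limits.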

Data set [8] in a line: Antiepileptic activity in male CF1 mice 4 hr after oral administration measured in neurological toxicity (Tox) test at a dose of 50 mg/kg (no. of animals treated /protected); activity value is 0/4. In kind it is functional, Mus musculus.
Data set [9] can be described thus: Antiepileptic activity in male CF1 mice 30 min after administration measured in maximum electroshock seizure(MES) test at a dose of 300 mg/kg (no. of animals treated /protected); activity value is 1/1. Type of data set: functional, Mus musculus.
Data set [10] can be described thus: Dose at which anticonvulsant activity was observed in mice. Type of data set: functional, Mus musculus.
Data set [11] is described as follows: Oral dose producing neurotoxic effects in 50% of rats. Type of data set: ADME, organism-based. To be noted: rat, in vivo. A digest of the protocol: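 Phase VI screen in male Sprague-Dawley rats dosed orally. MES protection and rotorod toxicity were scored as animals responding over animals tested at 0.25, 0.5, 1, 2 and 4 h.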
Data set [12] concerns Rattus norvegicus. Put plainly: Average seizure score for the rat cornea 0.5 hr after peroral administration of 0 mg/kg of compound. Particulars: route oral. In kind it is functional. In a few lines: as §1
Data set [13] is described as follows: Antiepileptic activity in male CF1 mice 1 hr after oral administration measured in maximum electroshock seizure(MES) test at a dose of 50 mg/kg; activity value is 3/4. In kind it is functional, Mus musculus.
Data set [14] in a line: Antiepileptic activity in male CF1 mice 30 min after administration measured in maximum electroshock seizure(MES) test at a dose of 100 mg/kg (no. of animals treated /protected); activity value is 2/3. In kind it is functional, Mus musculus.
Data set [15] can be described thus: Antiepileptic activity in male CF1 mice 4 hr after administration measured in subcutaneous pentylenetetrazole (scMet) test at a dose of 300 mg/kg (no. of animals treated /protected); activity value is 0/1. In kind it is functional, Mus musculus.
A short description of data set [16]: Antiepileptic activity in male CF1 mice 4 hr after administration measured in neurological toxicity (Tox) test at a dose of 300 mg/kg (no. of animals treated /protected); activity value is 0/2. In kind it is functional, Mus musculus.
Data set [17] relates to Rattus norvegicus. Put plainly: Dose reducing the seizure severity in rat cornea 0.5 hr after peroral administration. Type of data set: ADME, organism-based. Particulars: po. A digest of the protocol:
as §1

Data set [18] deals with Rattus norvegicus. Put plainly: Per oral dose (0 mg/Kg) reducing rat corneal kindling 0.5 hr after administration. In kind it is functional. In a few lines:
as §1

Data set [19] is described as follows: Time of peak neurotoxic effect in CF1 mice. Type of data set: ADME. Particulars: mouse, in vivo. A digest of the protocol:
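Male CF1 mice (ca. 24–34 g), compound ip in 0.5% methylcellulose suspension; neurological deficit assessed by rotorod test, time (h) of peak neurotoxic effect recorded for TD50 determination.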

For data set [20], the system named is Rattus norvegicus. Put plainly: Average seizure score for the rat cornea 0.5 hr after peroral administration of 50 mg/kg of compound. To be noted: route oral. Type of data set: functional. A digest of the protocol: as §1
Data set [21] is described as follows: Antiepileptic activity in male CF1 mice 4 hr after administration measured in subcutaneous pentylenetetrazole (scMet) test at a dose of 100 mg/kg; activity value is 0/1. Type of data set: functional, Mus musculus.
Data set [22] is described as follows: Protective index was measured as TD50/MES ED50 in mice on po administration. To be noted: mouse, in vivo, read-out: PI. Type of data set: ADME, organism-based. A digest of the protocol: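 Male CF1 mice (ca. 24–34 g) dosed orally with 0.5% methylcellulose suspension. MES ED50 (protection of 50% from tonic hind limb extension) and rotorod TD50, each determined at time of peak effect by Litchfield and Wilcoxon. PI = TD50/MES ED50.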

Data set [23] can be described thus: Antiepileptic activity in male CF1 mice 4 hr after administration measured in maximum electroshock seizure(MES) test at a dose of 100 mg/kg (no. of animals treated /protected); activity value is 0/3. In kind it is functional, Mus musculus.
The subject of data set [24] is Rattus norvegicus. Put plainly: Average seizure score for the rat cornea 0.5 hr after peroral administration of 75 mg/kg of compound. Type of data set: functional. Particulars: route oral. A digest of the protocol:
as §1

The nature of data set [25]: Antiepileptic activity in male CF1 mice 1.00 hours after oral administration measured in neurological toxicity (Tox) test at a dose of 6 mg/kg (no. of animals treated /protected); activity value is 0/4. In kind it is functional, Mus musculus.
Data set [26] relates to Rattus norvegicus. The data set is described as follows: Per oral dose (30 mg/Kg) reducing rat corneal kindling 0.5 hr after administration. In kind it is functional. A digest of the protocol:
as §1

For data set [27], the system named is Rattus norvegicus. Put plainly: Average seizure score for the rat cornea 0.5 hr after peroral administration of 30 mg/kg of compound. Type of data set: functional. Particulars: route oral. In a few lines:
as §1

The nature of data set [28]: Antiepileptic activity in male CF1 mice 0.25 hr after oral administration measured in neurological toxicity (Tox) test at a dose of 10 mg/kg (no. of animals treated /protected); activity value is 0/4. In kind it is functional, Mus musculus.
Data set [29] is described as follows: Antiepileptic activity in male CF1 mice 1 hr after oral administration measured in maximum electroshock seizure(MES) test at a dose of 10 mg/kg; activity value is 4/4. Type of data set: functional, Mus musculus.
The nature of data set [30]: Antiepileptic activity in male CF1 mice 1 hr after oral administration measured in neurological toxicity (Tox) test at a dose of 10 mg/kg (no. of animals treated /protected); activity value is 0/4. In kind it is functional, Mus musculus.
Data set [31] in a line: Antiepileptic activity in male CF1 mice 1 hr after oral administration measured in maximum electroshock seizure(MES) test at a dose of 6 mg/kg (no. of animals treated /protected); activity value is 1/4. Type of data set: functional, Mus musculus.

This note sets out measurements from ChEMBL document CHEMBL1125497, “Synthesis and anticonvulsant activity of enaminones” (J Med Chem, 1992).

For `COC(=O)C1C(=O)C=C(NCc2ccccc2)CC1C` (configuration not stated), the Activity in data set [1] is listed as 0; in data set [6] it was 0; in data set [8] it was 0; in [9], 1; in data set [13], 3; in data set [14] it was 2. Moreover, the Activity in data set [15], in data set [16], in data set [21] and in data set [23] was 0 each time. The Reduction in the data set on Rattus norvegicus [2] is on record as 29%; in the data set on Rattus norvegicus [18], 0%. Besides, the selectivity ratio in data set [3] was 7.7; in data set [22] it was greater than 3.1. Further, the TPE in [4] is on record as 0.5; in [19] it was 1. The Dose in data set [5] is 13 mg/kg; in [10], “<=100 mg kg-1”. Further, the ED50 came to 162 mg/kg in data set [7] and 78.3 mg/kg in the data set with Rattus norvegicus [17] (Rattus norvegicus, Cornea). Besides, the TD50 in [11] was greater than 500 mg/kg. Moreover, the figures for the Average seizure score with Rattus norvegicus [12], with Rattus norvegicus [20] and in the data set with Rattus norvegicus [24] were 5, 3.6 and 2.6, respectively.

Turning to `COC(=O)C1C(=O)C=C(Nc2ccc(Cl)cc2)CC1C` (configuration not stated), the Activity turned out to be 0 in data set [1]; 0 in data set [25]; 0 in [6]; 1 in data set [9]; 0 in data set [15]; 0 in [16]. Moreover, the Activity is 0 in [23]; 0 in data set [28]; 4 in data set [29]; 0 in data set [30]; 1 in data set [31]. The values for the Reduction in the data set with Rattus norvegicus [2], in the data set with Rattus norvegicus [26] and with Rattus norvegicus [18] were 67%, 40% and 0%, respectively. Further, the selectivity ratio in data set [3] was 9.7. For the same compound, the TPE in data set [4] stood at 0.5; in data set [19], 2. For the same compound, the Dose entry in data set [10] is “<=100 mg kg-1”. Moreover, the TD50 in data set [11] was greater than 380 mg/kg. Moreover, the values for the Average seizure score in the data set on Rattus norvegicus [12], in the data set with Rattus norvegicus [27] and in the data set with Rattus norvegicus [20] were 4.9, 3 and 1.7, respectively. Further, the ED50 with Rattus norvegicus [17] (rat, in vivo) stood at 34.2 mg/kg.
